Results: ChEMBL document CHEMBL1275331, “Discovery of a novel 5-HT(3) antagonist/5-HT(1A) agonist 3-amino-5,6,7,8-tetrahydro-2-{4-[4-(quinolin-2-yl)piperazin-1-yl]butyl}quinazolin-4(3H)-one (TZB-30878) as an orally bioavailable agent for irritable bowel syndrome” (J Med Chem, 2010)

Tests used:
[1] = target: T1, 5-hydroxytryptamine receptor 1A (Homo sapiens, UniProt P08908); assay: Displacement of [3H]8-OH-DPAT from human 5HT1A receptor expressed in CHO cells by liquid scintillation counting; type: cell-based
T1 sequence (P08908 whole entry): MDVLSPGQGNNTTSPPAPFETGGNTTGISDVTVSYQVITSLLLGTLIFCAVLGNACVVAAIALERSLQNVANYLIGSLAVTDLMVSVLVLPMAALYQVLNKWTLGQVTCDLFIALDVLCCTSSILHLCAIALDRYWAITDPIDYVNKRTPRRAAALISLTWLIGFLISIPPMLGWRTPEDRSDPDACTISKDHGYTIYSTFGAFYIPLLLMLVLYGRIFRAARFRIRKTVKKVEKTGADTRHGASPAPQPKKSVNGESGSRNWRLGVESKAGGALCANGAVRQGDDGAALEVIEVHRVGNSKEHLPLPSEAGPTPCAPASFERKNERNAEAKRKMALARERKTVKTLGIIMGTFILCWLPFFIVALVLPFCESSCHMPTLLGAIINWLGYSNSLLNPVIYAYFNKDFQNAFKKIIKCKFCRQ
Procedure, shortened: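 CHO-cell membranes with human 5-HT1A were incubated with 0.25 nmol/L [3H]8-OH-DPAT (final) for 60 min at 27 °C. Buffer: 50 mM Tris-HCl, 10 mM MgSO4, 0.5 mM EDTA, 0.1% ascorbic acid, pH 7.4. Compound came from 270 μmol/L DMSO stock, diluted in buffer. Filtration was through GF/C presoaked in 0.3% polyethyleneimine, with two cold Tris washes. Run in duplicate or triplicate; percent inhibition of binding calculated.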

[2] = target: T2, 5-hydroxytryptamine receptor 3A (Homo sapiens, UniProt P46098); assay: Displacement of [3H]BRL-43694 from human 5HT3 receptor expressed in HEK293 cells by liquid scintillation counting; type: cell-based
T2 sequence (P46098 whole entry): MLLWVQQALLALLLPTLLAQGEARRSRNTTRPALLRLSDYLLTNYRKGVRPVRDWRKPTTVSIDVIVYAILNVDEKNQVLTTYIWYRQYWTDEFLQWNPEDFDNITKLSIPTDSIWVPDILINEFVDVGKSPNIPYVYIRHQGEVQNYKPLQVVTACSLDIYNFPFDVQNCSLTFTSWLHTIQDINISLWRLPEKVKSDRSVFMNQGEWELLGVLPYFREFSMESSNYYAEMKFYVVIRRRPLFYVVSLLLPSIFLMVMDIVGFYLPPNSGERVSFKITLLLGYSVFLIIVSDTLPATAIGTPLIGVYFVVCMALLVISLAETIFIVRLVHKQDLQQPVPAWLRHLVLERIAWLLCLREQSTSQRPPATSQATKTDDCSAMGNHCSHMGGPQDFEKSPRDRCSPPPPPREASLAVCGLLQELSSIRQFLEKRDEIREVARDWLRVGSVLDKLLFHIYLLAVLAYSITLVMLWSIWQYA
Procedure, shortened: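 HEK-293 membranes expressing human 5-HT3 were incubated with 0.5 nmol/L [3H]BRL-43694 (final) for 60 min at 25 °C. Buffer: 50 mM Tris-HCl, 5 mM MgCl2, 1 mM EDTA, pH 7.5. Compound came from 270 μmol/L DMSO stock, diluted in buffer. Filtration was through GF/B presoaked in 0.5% polyethyleneimine, with two cold Tris washes. Run in duplicate or triplicate; percent inhibition calculated.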

[3] = Drug level in Sprague-Dawley rat brain at 3 mg/kg, po after 4 hrs by HPLC analysis; type: ADME, organism-based; set-up: dose 3 mg/kg, route oral; conditions: read-out: Drug uptake
Procedure, shortened: (§1)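 Total compound concentration was measured in brain and blood at 2, 4 and 8 h after a single oral 3 mg/kg dose. Brain/blood ratio was also derived. Values are mean ± SD of three rats.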

[4] = Drug level in Sprague-Dawley rat brain at 3 mg/kg, po after 2 hrs by HPLC analysis; type: ADME, organism-based; set-up: dose 3 mg/kg, route oral; conditions: read-out: Drug uptake; procedure, shortened: as §1
[5] = Ratio of drug level in brain to blood in Sprague-Dawley rat at 3 mg/kg, po after 4 hrs; type: ADME, organism-based; set-up: dose 3 mg/kg, route oral
Procedure, shortened: (§2)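 Rats dosed 3 mg/kg orally; total compound levels measured in brain and blood at 2, 4 and 8 h, brain/blood ratio derived. Mean ± SD of three rats.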

[6] = Drug level in Sprague-Dawley rat blood at 3 mg/kg, po after 2 hrs by HPLC analysis; type: ADME, organism-based; set-up: dose 3 mg/kg, route oral; conditions: whole blood, read-out: Drug uptake; procedure, shortened: as §1
[7] = Drug level in Sprague-Dawley rat blood at 3 mg/kg, po after 4 hrs by HPLC analysis; type: ADME, organism-based; set-up: dose 3 mg/kg, route oral; conditions: whole blood, read-out: Drug uptake; procedure, shortened: as §1
[8] = Ratio of drug level in brain to blood in Sprague-Dawley rat at 3 mg/kg, po after 2 hrs; type: ADME, organism-based; set-up: dose 3 mg/kg, route oral; procedure, shortened: as §2
[9] = Ratio of drug level in brain to blood in Sprague-Dawley rat at 3 mg/kg, po after 8 hrs; type: ADME, organism-based; set-up: dose 3 mg/kg, route oral; procedure, shortened: as §2
[10] = Drug level in Sprague-Dawley rat brain at 3 mg/kg, po after 8 hrs by HPLC analysis; type: ADME, organism-based; set-up: dose 3 mg/kg, route oral; conditions: read-out: Drug uptake; procedure, shortened: as §1
[11] = Drug level in Sprague-Dawley rat blood at 3 mg/kg, po after 8 hrs by HPLC analysis; type: ADME, organism-based; set-up: dose 3 mg/kg, route oral; conditions: whole blood, read-out: Drug uptake; procedure, shortened: as §1
[12] = target: T3, 5-hydroxytryptamine receptor 3A (Cavia porcellus) (UniProt O70212); assay: Inhibition of 5HT3 receptor-mediated contraction of guinea pig ileum at 1 umol/L after 20 mins relative to control; type: tissue-based
T3 sequence (whole entry): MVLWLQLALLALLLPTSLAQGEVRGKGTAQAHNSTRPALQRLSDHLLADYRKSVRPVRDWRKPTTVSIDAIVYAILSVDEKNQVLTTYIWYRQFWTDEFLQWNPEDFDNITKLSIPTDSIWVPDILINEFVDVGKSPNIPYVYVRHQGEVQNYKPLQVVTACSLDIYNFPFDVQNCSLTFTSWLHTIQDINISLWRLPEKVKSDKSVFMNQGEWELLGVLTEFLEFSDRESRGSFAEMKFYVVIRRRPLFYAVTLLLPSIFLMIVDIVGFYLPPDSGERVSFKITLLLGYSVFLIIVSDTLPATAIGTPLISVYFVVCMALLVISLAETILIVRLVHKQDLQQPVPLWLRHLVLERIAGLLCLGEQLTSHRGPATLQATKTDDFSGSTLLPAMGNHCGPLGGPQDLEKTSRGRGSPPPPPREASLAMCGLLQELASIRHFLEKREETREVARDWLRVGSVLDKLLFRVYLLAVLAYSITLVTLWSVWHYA
Procedure, shortened: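 Ileum strips in Tyrode solution at 37 °C, gassed 5% CO2/95% O2, isotonic contractions under 1 g load. After at least 3 stable contractions to 10 μM 2-methyl-5-HT, tissue exposed to compound or DMSO vehicle for 20 min, then 10 μM 2-methyl-5-HT re-added; contraction expressed as % inhibition of control.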

SMILES | IC50 [1] | IC50 [2] | other results
Cc1cccc2nc(CCCCN3CCN(c4ccc5ccccc5n4)CC3)n(N)c(=O)c12 | 13.5 nM | > 100 nM | –
Cc1sc2nc(SCCCN3CCN(c4ccc5ccccc5n4)CC3)[nH]c(=O)c2c1C | > 100 nM | > 100 nM | –
CC(=O)N1CCc2c(sc3nc(CCCCN4CCN(c5ccc6ccccc6n5)CC4)n(N)c(=O)c23)C1 | < 10 nM | 22.1 nM | concentration at 4 h [3]: 19.5 nM; concentration at 2 h [4]: 15.1 nM; Kp at 4 h [5]: 0.355; concentration at 2 h [6]: 51 nM; concentration at 4 h [7]: 55.8 nM; Kp at 2 h [8]: 0.294; Kp at 8 h [9]: 0.307; concentration at 8 h [10]: 13.4 nM; concentration at 8 h [11]: 43.7 nM
Nn1c(SCCCN2CCN(c3ccc4ccccc4n3)CC2)nc2cccnc2c1=O | < 1 nM | 61 nM | –
Cc1sc2nc(SCCCN3CCN(c4nc5ccccc5c5ccccc45)CC3)n(N)c(=O)c2c1C | 55.4 nM | > 100 nM | –
Nn1c(CCCCN2CCN(c3ccc4ccccc4n3)CC2)nc2cc(F)ccc2c1=O | < 10 nM | > 100 nM | –
Nn1c(CCCCN2CCN(c3ccc4ccccc4n3)CC2)nc2ccc(Cl)cc2c1=O | < 10 nM | > 100 nM | –
Nn1c(CCCCN2CCN(c3nc4ccccc4c4c3CCC4)CC2)nc2c(c1=O)CCCC2 | 62.3 nM | > 100 nM | –
Nn1c(CCCCN2CCN(c3ccc4ccccc4n3)CC2)nc2ccc(F)cc2c1=O | < 10 nM | 99.4 nM | –
Nn1c(SCCCN2CCN(c3ccc4ccccc4n3)CC2)nc2sc3c(c2c1=O)CCCC3 | < 10 nM | 41.4 nM | –
Nn1c(SCCCN2CCN(c3ccc4ccccc4n3)CC2)nc2ncccc2c1=O | < 1 nM | 64.8 nM | –
O=c1[nH]c(CCCCN2CCN(c3ccc4ccccc4n3)CC2)nc2c1CCCC2 | 6.2 nM | 24.6 nM | –
Nn1c(CCCCN2CCN(c3ccc4ccc(O)cc4n3)CC2)nc2c(c1=O)CCCC2 | 46.6 nM | 55.2 nM | –
O=c1[nH]c(SCCCN2CCN(c3ccc4ccccc4n3)CC2)nc2sc3c(c12)CCCC3 | > 100 nM | 44.2 nM | –
Cc1cc2ccccc2nc1N1CCN(CCCCc2nc3c(c(=O)n2N)CCCC3)CC1 | 96 nM | > 100 nM | –
Cc1sc2nc(SCCCN3CCN(c4ccccn4)CC3)n(N)c(=O)c2c1C | 4.2 nM | > 100 nM | –
Nn1c(CCCCN2CCN(c3ccc4ccccc4n3)CC2)nc2cc(Cl)ccc2c1=O | 18 nM | > 100 nM | –
Cc1sc2nc(CCCCN3CCN(c4ccc5ccccc5n4)CC3)n(N)c(=O)c2c1C | < 10 nM | 26.7 nM | –
CC1CCc2c(nc(CCCCN3CCN(c4ccc5ccccc5n4)CC3)n(N)c2=O)C1 (stereo not drawn) | < 10 nM | 97.9 nM | –
Nn1c(CCCCN2CCN(c3ccc4ccccc4n3)CC2)nc2c(Cl)cccc2c1=O | < 10 nM | 83.1 nM | –
Nn1c(SCCCN2CCN(c3ccc4ccccc4n3)CC2)nc2sc3c(c2c1=O)CCNC3 | 5.2 nM | 100 nM | –
Cc1sc2nc(SCCCN3CCN(c4cc(C)c5ccccc5n4)CC3)n(N)c(=O)c2c1C | 4.3 nM | 50.5 nM | –

SMILES | IC50 [1] | IC50 [2] | other results
Nn1c(CCCCN2CCN(c3ccc4ccccc4n3)CC2)nc2c(c1=O)CCCCC2 | < 10 nM | 84.8 nM | –
Nn1c(SCCCN2CCN(c3ccc4ccccc4n3)CC2)nc2ccccc2c1=O | 24.4 nM | 69.9 nM | –
Cc1cccc2c(=O)n(N)c(CCCCN3CCN(c4ccc5ccccc5n4)CC3)nc12 | < 10 nM | 15.6 nM | –
CC1CCc2nc(CCCCN3CCN(c4ccc5ccccc5n4)CC3)n(N)c(=O)c2C1 (stereo not drawn) | < 10 nM | 48.3 nM | –
Cc1sc2nc(SCCCN3CCN(c4ccc5ccccc5n4)CC3)n(N)c(=O)c2c1C | 36.4 nM | 48.4 nM | inhibition [12]: 41.9%
Nn1c(CCN2CCN(c3ccc4ccccc4n3)CC2)nc2c(c1=O)CCCC2 | > 100 nM | > 100 nM | –
Nn1c(CCCCN2CCN(c3ccc4ccccc4n3)CC2)nc2cccc(Cl)c2c1=O | < 10 nM | > 100 nM | –
Cc1c(N2CCN(CCCCc3nc4c(c(=O)n3N)CCCC4)CC2)nc2ccccc2c1C | 64.6 nM | > 100 nM | –
Cc1sc2nc(SCCCN3CCN(c4nc5ccccc5nc4-c4ccccc4)CC3)n(N)c(=O)c2c1C | > 100 nM | > 100 nM | –
Nn1c(CCCCN2CCN(c3ccc4ccccc4n3)CC2)nc2c(c1=O)CC(O)CC2 (stereo not drawn) | < 10 nM | 46.5 nM | –
Nn1c(CCCCN2CCN(c3ccc4ccccc4n3)CC2)nc2cccc(F)c2c1=O | < 10 nM | 50.6 nM | –
Nn1c(CN2CCN(c3ccc4ccccc4n3)CC2)nc2c(c1=O)CCCC2 | > 100 nM | 86.6 nM | –
Nn1c(CCCCN2CCN(c3ccc4cc(O)ccc4n3)CC2)nc2c(c1=O)CCCC2 | 59.3 nM | > 100 nM | –
Nn1c(CCCCN2CCN(c3nc4ccccc4cc3O)CC2)nc2c(c1=O)CCCC2 | 96.4 nM | 52.6 nM | –
Cc1ccc2nc(CCCCN3CCN(c4ccc5ccccc5n4)CC3)n(N)c(=O)c2c1 | < 10 nM | 45.6 nM | –
Nn1c(SCCCN2CCN(c3ccc4ccccc4n3)CC2)nc2cc([N+](=O)[O-])ccc2c1=O | 1.3 nM | > 100 nM | –
Nn1c(CCCN2CCN(c3ccc4ccccc4n3)CC2)nc2c(c1=O)CCCC2 | 90.4 nM | > 100 nM | –
Cc1sc2nc(SCCCN3CCN(c4ccc5c(n4)CCCC5)CC3)n(N)c(=O)c2c1C | 6.1 nM | > 100 nM | –
Nn1c(CCCCCN2CCN(c3ccc4ccccc4n3)CC2)nc2c(c1=O)CCCC2 | 7.6 nM | > 100 nM | –
Nn1c(CCCCN2CCN(c3ccc4ccccc4n3)CC2)nc2c(c1=O)CCC2 | < 1 nM | 62.1 nM | –
Nn1c(CCCCN2CCN(c3nc4ccccc4c4c3CCCC4)CC2)nc2c(c1=O)CCCC2 | > 100 nM | > 100 nM | –
Cc1sc2nc(SCCCN3CCN(c4nc5ccccc5s4)CC3)n(N)c(=O)c2c1C | 66.6 nM | 87.6 nM | –
